Values after ≈ are worked out from the molar mass of the structure shown.
Experiments:
Type in all cases: functional
Staphylococcus aureus [1] = assay: Antibacterial activity against methicillin-sensitive Staphylococcus aureus 14-3 after 18 to 24 hrs by two-fold serial dilution method
Summary of the method: (§1)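 Twofold serial dilution in agar media against Gram-positive and Gram-negative strains. Plates incubated at 35 °C for 18–24 h. MIC read as the lowest compound concentration giving complete inhibition of bacterial growth.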

Enterococcus faecalis [2] = assay: Antibacterial activity against Enterococcus faecalis 14-1 after 18 to 24 hrs by two-fold serial dilution method; summary of the method: as §1
Enterococcus faecalis [3] = assay: Antibacterial activity against Enterococcus faecalis 14-2 after 18 to 24 hrs by two-fold serial dilution method; summary of the method: as §1
Klebsiella pneumoniae [4] = assay: Antibacterial activity against Klebsiella pneumoniae 14-2 after 18 to 24 hrs by two-fold serial dilution method; summary of the method: as §1
[5] = test system: Staphylococcus epidermidis; assay: Antibacterial activity against methicillin-resistant Staphylococcus epidermidis 14-37 after 18 to 24 hrs by two-fold serial dilution method
Summary of the method: (§2)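 Agar media, standard twofold serial dilution. MIC is the lowest concentration giving complete inhibition of bacterial growth after incubation at 35 °C for 18–24 h. Ciprofloxacin and levofloxacin were run as comparators.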

Staphylococcus aureus [6] = assay: Antibacterial activity against methicillin-resistant Staphylococcus aureus 14-4 after 18 to 24 hrs by two-fold serial dilution method; summary of the method: as §2
Staphylococcus aureus [7] = assay: Antibacterial activity against methicillin-sensitive Staphylococcus aureus 14-1 after 18 to 24 hrs by two-fold serial dilution method; summary of the method: as §1
Pseudomonas aeruginosa [8] = assay: Antibacterial activity against Pseudomonas aeruginosa 14-9 after 18 to 24 hrs by two-fold serial dilution method; summary of the method: as §1
Pseudomonas aeruginosa [9] = assay: Antibacterial activity against Pseudomonas aeruginosa 14-15 after 18 to 24 hrs by two-fold serial dilution method; summary of the method: as §1
Enterococcus faecium [10] = assay: Antibacterial activity against Enterococcus faecium 14-6 after 18 to 24 hrs by two-fold serial dilution method; summary of the method: as §1
Staphylococcus aureus [11] = assay: Antibacterial activity against methicillin-resistant Staphylococcus aureus 14-5 after 18 to 24 hrs by two-fold serial dilution method; summary of the method: as §2
[12] = test system: Staphylococcus epidermidis; assay: Antibacterial activity against methicillin-resistant Staphylococcus epidermidis 14-39 after 18 to 24 hrs by two-fold serial dilution method; summary of the method: as §2
Pseudomonas aeruginosa [13] = assay: Antibacterial activity against Pseudomonas aeruginosa ATCC 27853 after 18 to 24 hrs by two-fold serial dilution method; summary of the method: as §1
Klebsiella pneumoniae [14] = assay: Antibacterial activity against Klebsiella pneumoniae 14-1 after 18 to 24 hrs by two-fold serial dilution method; summary of the method: as §1
[15] = test system: Staphylococcus epidermidis; assay: Antibacterial activity against methicillin-resistant Staphylococcus epidermidis 14-21 after 18 to 24 hrs by two-fold serial dilution method; summary of the method: as §2
Escherichia coli [16] = assay: Antibacterial activity against Escherichia coli ATCC 25922 after 18 to 24 hrs by two-fold serial dilution method; summary of the method: as §1
Klebsiella pneumoniae [17] = assay: Antibacterial activity against Klebsiella pneumoniae 14-4 after 18 to 24 hrs by two-fold serial dilution method; summary of the method: as §1
Streptococcus pneumoniae = assay: Antibacterial activity against methicillin-resistant Streptococcus pneumoniae ATCC 19615 after 18 to 24 hrs by two-fold serial dilution method; summary of the method: as §2
Escherichia coli [18] = assay: Antibacterial activity against extended-spectrum beta-lactamase producing Escherichia coli 14-2 after 18 to 24 hrs by two-fold serial dilution method; summary of the method: as §1
Enterococcus faecium [19] = assay: Antibacterial activity against Enterococcus faecium 14-5 after 18 to 24 hrs by two-fold serial dilution method; summary of the method: as §1
[20] = test system: Staphylococcus epidermidis; assay: Antibacterial activity against methicillin-sensitive Staphylococcus epidermidis 14-2 after 18 to 24 hrs by two-fold serial dilution method; summary of the method: as §1
Klebsiella pneumoniae [21] = assay: Antibacterial activity against extended-spectrum beta-lactamase producing Klebsiella pneumoniae 14-19 after 18 to 24 hrs by two-fold serial dilution method; summary of the method: as §1
Escherichia coli [22] = assay: Antibacterial activity against Escherichia coli 14-1 after 18 to 24 hrs by two-fold serial dilution method; summary of the method: as §1
Pseudomonas aeruginosa [23] = assay: Antibacterial activity against Pseudomonas aeruginosa 14-14 after 18 to 24 hrs by two-fold serial dilution method; summary of the method: as §1
Klebsiella pneumoniae [24] = assay: Antibacterial activity against extended-spectrum beta-lactamase producing Klebsiella pneumoniae 14-18 after 18 to 24 hrs by two-fold serial dilution method; summary of the method: as §1
[25] = test system: Staphylococcus epidermidis; assay: Antibacterial activity against methicillin-resistant Staphylococcus epidermidis 14-22 after 18 to 24 hrs by two-fold serial dilution method; summary of the method: as §2
Pseudomonas aeruginosa [26] = assay: Antibacterial activity against Pseudomonas aeruginosa 14-16 after 18 to 24 hrs by two-fold serial dilution method; summary of the method: as §1
Klebsiella pneumoniae [27] = assay: Antibacterial activity against Klebsiella pneumoniae 14-3 after 18 to 24 hrs by two-fold serial dilution method; summary of the method: as §1
Escherichia coli [28] = assay: Antibacterial activity against extended-spectrum beta-lactamase producing Escherichia coli 14-1 after 18 to 24 hrs by two-fold serial dilution method; summary of the method: as §1
Staphylococcus aureus [29] = assay: Antibacterial activity against methicillin-sensitive Staphylococcus aureus 14-4 after 18 to 24 hrs by two-fold serial dilution method; summary of the method: as §1
[30] = test system: Mycobacterium tuberculosis; assay: Antimycobacterial activity against Mycobacterium tuberculosis H37Rv ATCC 27294 incubated for 7 days by microplate Alamar Blue assay; details: H37Rv ATCC 27294, 168 h
Summary of the method: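 Fluorescence read-out. MIC is the lowest concentration that reduces fluorescence by at least 90% relative to the mean of replicate bacterium-only controls. Isoniazid and rifampicin were included as reference drugs.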

Klebsiella pneumoniae [31] = assay: Antibacterial activity against extended-spectrum beta-lactamase producing Klebsiella pneumoniae 14-17 after 18 to 24 hrs by two-fold serial dilution method; summary of the method: as §1
Escherichia coli [32] = assay: Antibacterial activity against Escherichia coli 14-2 after 18 to 24 hrs by two-fold serial dilution method; summary of the method: as §1
Staphylococcus aureus [33] = assay: Antibacterial activity against Staphylococcus aureus CMCC 26003 after 18 to 24 hrs by two-fold serial dilution method; summary of the method: as §1
Enterococcus faecium [34] = assay: Antibacterial activity against Enterococcus faecium 14-2 after 18 to 24 hrs by two-fold serial dilution method; summary of the method: as §1

CCO/N=C1/CN(c2nc3c(cc2F)c(=O)c(C(=O)O)cn3-c2nc(N)c(F)cc2F)CC1(C)CNC1CC1 (stereo not given)
MIC (Staphylococcus aureus [1]): 16 µg/mL (≈ 29.3 µM) | MIC (Enterococcus faecalis [2]): 64 µg/mL (≈ 117 µM) | MIC (Enterococcus faecalis [3]): 8 µg/mL (≈ 14.7 µM) | MIC (Klebsiella pneumoniae [4]): > 128 µg/mL | MIC [5]: 128 µg/mL (≈ 235 µM) | MIC (Staphylococcus aureus [6]): 64 µg/mL (≈ 117 µM) | MIC (Staphylococcus aureus [7]): 32 µg/mL (≈ 58.7 µM) | MIC (Pseudomonas aeruginosa [8]): 64 µg/mL (≈ 117 µM) | MIC (Pseudomonas aeruginosa [9]): 128 µg/mL (≈ 235 µM) | MIC (Enterococcus faecium [10]): 64 µg/mL (≈ 117 µM) | MIC (Staphylococcus aureus [11]): 64 µg/mL (≈ 117 µM) | MIC [12]: 64 µg/mL (≈ 117 µM) | MIC (Pseudomonas aeruginosa [13]): 128 µg/mL (≈ 235 µM) | MIC (Klebsiella pneumoniae [14]): > 128 µg/mL | MIC [15]: 64 µg/mL (≈ 117 µM) | MIC (Escherichia coli [16]): 32 µg/mL (≈ 58.7 µM) | MIC (Klebsiella pneumoniae [17]): > 128 µg/mL | MIC (Streptococcus pneumoniae): 16 µg/mL (≈ 29.3 µM) | MIC (Escherichia coli [18]): > 128 µg/mL | MIC (Enterococcus faecium [19]): 128 µg/mL (≈ 235 µM) | MIC [20]: 128 µg/mL (≈ 235 µM) | MIC (Klebsiella pneumoniae [21]): > 128 µg/mL | MIC (Escherichia coli [22]): > 128 µg/mL | MIC (Pseudomonas aeruginosa [23]): 128 µg/mL (≈ 235 µM) | MIC (Klebsiella pneumoniae [24]): > 128 µg/mL | MIC [25]: 128 µg/mL (≈ 235 µM) | MIC (Pseudomonas aeruginosa [26]): > 128 µg/mL | MIC (Klebsiella pneumoniae [27]): > 128 µg/mL | MIC (Escherichia coli [28]): 64 µg/mL (≈ 117 µM) | MIC (Staphylococcus aureus [29]): 4 µg/mL (≈ 7.33 µM) | MIC90 [30]: 27.7 µg/mL (≈ 50.9 µM) | MIC (Klebsiella pneumoniae [31]): > 128 µg/mL | MIC (Escherichia coli [32]): 128 µg/mL (≈ 235 µM) | MIC (Staphylococcus aureus [33]): 0.5 µg/mL (≈ 0.917 µM) | MIC (Enterococcus faecium [34]): 128 µg/mL (≈ 235 µM)

CO/N=C1/CN(c2nc3c(cc2F)c(=O)c(C(=O)O)cn3-c2nc(N)c(F)cc2F)CC1CNC1CC1 (stereo not given)
MIC (Staphylococcus aureus [1]): 16 µg/mL (≈ 30.9 µM) | MIC (Enterococcus faecalis [2]): 16 µg/mL (≈ 30.9 µM) | MIC (Enterococcus faecalis [3]): 4 µg/mL (≈ 7.73 µM) | MIC (Klebsiella pneumoniae [4]): 32 µg/mL (≈ 61.8 µM) | MIC [5]: 64 µg/mL (≈ 124 µM) | MIC (Staphylococcus aureus [6]): 64 µg/mL (≈ 124 µM) | MIC (Staphylococcus aureus [7]): 16 µg/mL (≈ 30.9 µM) | MIC (Pseudomonas aeruginosa [8]): 32 µg/mL (≈ 61.8 µM) | MIC (Pseudomonas aeruginosa [9]): 128 µg/mL (≈ 247 µM) | MIC (Enterococcus faecium [10]): 32 µg/mL (≈ 61.8 µM) | MIC (Staphylococcus aureus [11]): 16 µg/mL (≈ 30.9 µM) | MIC [12]: 16 µg/mL (≈ 30.9 µM) | MIC (Pseudomonas aeruginosa [13]): 16 µg/mL (≈ 30.9 µM) | MIC (Klebsiella pneumoniae [14]): 32 µg/mL (≈ 61.8 µM) | MIC [15]: 64 µg/mL (≈ 124 µM) | MIC (Escherichia coli [16]): 4 µg/mL (≈ 7.73 µM) | MIC (Klebsiella pneumoniae [17]): > 128 µg/mL | MIC (Streptococcus pneumoniae): 32 µg/mL (≈ 61.8 µM) | MIC (Escherichia coli [18]): > 128 µg/mL | MIC (Enterococcus faecium [19]): 16 µg/mL (≈ 30.9 µM) | MIC [20]: 128 µg/mL (≈ 247 µM) | MIC (Klebsiella pneumoniae [21]): 64 µg/mL (≈ 124 µM) | MIC (Escherichia coli [22]): > 128 µg/mL | MIC (Pseudomonas aeruginosa [23]): 128 µg/mL (≈ 247 µM) | MIC (Klebsiella pneumoniae [24]): 64 µg/mL (≈ 124 µM) | MIC [25]: 32 µg/mL (≈ 61.8 µM) | MIC (Pseudomonas aeruginosa [26]): 64 µg/mL (≈ 124 µM) | MIC (Klebsiella pneumoniae [27]): > 128 µg/mL | MIC (Escherichia coli [28]): 16 µg/mL (≈ 30.9 µM) | MIC (Staphylococcus aureus [29]): 16 µg/mL (≈ 30.9 µM) | MIC90 [30]: 24.3 µg/mL (≈ 46.9 µM) | MIC (Klebsiella pneumoniae [31]): 64 µg/mL (≈ 124 µM) | MIC (Escherichia coli [32]): > 128 µg/mL | MIC (Staphylococcus aureus [33]): 0.25 µg/mL (≈ 0.483 µM) | MIC (Enterococcus faecium [34]): 32 µg/mL (≈ 61.8 µM)

— ChEMBL document CHEMBL3734675, “Synthesis, antimycobacterial and antibacterial activity of fluoroquinolone derivatives containing an 3-alkoxyimino-4-(cyclopropylanimo)methylpyrrolidine moiety” (2015)
